Experiments:
Rattus norvegicus [1] = assay: Antiinflammatory activity in Sprague-Dawley rat assessed as inhibition carrageenan-induced paw edema at 5 mg/kg, ip pretreated for 15 mins followed by carrageenan challenge measured at 2 hrs post carrageenan challenge; settings: read-out: INH
Rattus norvegicus [2] = assay: Antiinflammatory activity in Sprague-Dawley rat assessed as inhibition carrageenan-induced paw edema at 5 mg/kg, ip pretreated for 30 mins followed by carrageenan challenge measured up to 8 hrs post carrageenan challenge; assay type: functional
Rattus norvegicus [3] = assay: Antiinflammatory activity in Sprague-Dawley rat assessed as inhibition carrageenan-induced paw edema at 5 mg/kg, ip pretreated for 15 mins followed by carrageenan challenge measured at 6 hrs post carrageenan challenge; assay type: functional
In short: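 Male Sprague-Dawley rats received peptide IP (30, 10 or 3 mg/kg), or indomethacin IP at 5 mg/kg, 15 min before subplantar carrageenan. Paw volume was followed over time against a vehicle group.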

Rattus norvegicus [4] = assay: Antiinflammatory activity in Sprague-Dawley rat assessed as inhibition carrageenan-induced paw edema at 5 mg/kg, ip pretreated for 15 mins followed by carrageenan challenge measured at 4 hrs post carrageenan challenge; assay type: functional
In short: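 Male Sprague-Dawley rats got an IP pretreatment 15 min before a subplantar carrageenan injection. Paw volume was recorded at 1, 2, 4 and 6 h after carrageenan. Percent inhibition of paw edema was calculated against a vehicle-treated group.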

Rattus norvegicus [5] = assay: Antiinflammatory activity in Sprague-Dawley rat assessed as inhibition carrageenan-induced paw edema at 5 mg/kg, ip pretreated for 15 mins followed by carrageenan challenge measured at 1 hr post carrageenan challenge; settings: read-out: INH
Plasma = assay: Anti-coagulating activity in human plasma assessed as increase in coagulation time at 14 uM by aPTT assay relative to control; assay type: functional
Coagulation factor XI = Coagulation factor XI (Homo sapiens, UniProt P03951); assay: Inhibition of factor 11a (unknown origin)
Chain of Coagulation factor XI (P03951 19-387 limits assumed): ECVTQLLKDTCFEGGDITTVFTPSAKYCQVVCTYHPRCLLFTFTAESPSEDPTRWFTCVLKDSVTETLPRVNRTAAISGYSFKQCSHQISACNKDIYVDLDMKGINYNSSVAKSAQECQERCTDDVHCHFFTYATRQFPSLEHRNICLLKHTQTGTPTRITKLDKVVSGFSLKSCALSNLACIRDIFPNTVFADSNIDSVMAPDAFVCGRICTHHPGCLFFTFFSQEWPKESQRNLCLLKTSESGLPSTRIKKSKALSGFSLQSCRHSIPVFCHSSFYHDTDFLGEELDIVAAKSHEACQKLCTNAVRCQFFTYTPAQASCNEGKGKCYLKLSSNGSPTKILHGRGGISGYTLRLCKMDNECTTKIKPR
Chain of Coagulation factor XI (P03951 388-625 limits assumed): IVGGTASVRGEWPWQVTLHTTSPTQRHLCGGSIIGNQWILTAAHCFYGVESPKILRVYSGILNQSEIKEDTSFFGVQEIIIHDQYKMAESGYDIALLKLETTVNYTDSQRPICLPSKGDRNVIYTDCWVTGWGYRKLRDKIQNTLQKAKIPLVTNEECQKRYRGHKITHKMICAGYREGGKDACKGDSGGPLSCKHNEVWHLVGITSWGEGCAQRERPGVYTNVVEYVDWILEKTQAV

SMILES: COc1ccc2c(c1)c(CC(=O)O)c(C)n2C(=O)c1ccc(Cl)cc1 [INDOMETHACIN]
- inhibition in vivo at 5 mg/kg (Rattus norvegicus [1]): 56%
- inhibition in vivo at 5 mg/kg (Rattus norvegicus [2]): 47.2%
- inhibition in vivo at 5 mg/kg (Rattus norvegicus [3]): 48%
- inhibition in vivo at 5 mg/kg (Rattus norvegicus [4]): 54%
- inhibition in vivo at 5 mg/kg (Rattus norvegicus [5]): 79%

SMILES: Cc1cc(Oc2nc(Oc3cccc(C(=N)N)c3)c(F)c(NC(C)CCc3ccccc3)c2F)c(C(=O)O)cc1N(C)C (configuration not stated)
- fold change (FC) (Plasma): 2
- Ki (Coagulation factor XI): 1000 nM
